Only some compounds are listed: those with a hit (about 0.99% of all), similar ones and a draw of the others.
FN deposit inh: fibronectin deposition inhibition; AH1F fibroblasts, Alexa488-fibronectin deposition fluorescence, overnight; inhibition, % at 12.6 µM; hit rate 0.086% among 350,000;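 active = mean inhibition across replicates of 30% or more, regardless of how many single replicates reach that level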;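 also: positive control wells lacked labelled fibronectin entirely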
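Material: AH1F fibroblast monolayer depositing Alexa488-labelled fibronectin into matrix | Input: 10000 AH1F cells/well | Medium: DMEM plus 2% serum, read in PBS | Reagent: Alexa488-fibronectin, 24 nM final in well | Compound dosing: One dose per compound, pinned | Schedule: 1 h adhesion, overnight exposure | Measured by: Fluorescence at 485 nm excitation, 525 nm emission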
NPR1 activator: GC-A (human) enzyme activation; HEK293 GC-A cells, cGMP TR-FRET, EC30 ANP; 0% at EC30 ANP, 100% saturating ANP; activation, % at 10 µM; hit rate 0.14% among 370,000; AID 1671463; in the data active = activation above about 40%
Casp6 inh: caspase-6 (human) enzyme inhibition | purified caspase-6, Z-VEID-R110 cleavage fluorescence | hit rate 0.53% among 350,000 | inhibition, % at 12.5 µM;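 active = mean inhibition across replicates at least about 35%, with every replicate also reaching that limit, limit read from the data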;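 also: 0% = median of neutral control wells and 100% = no fluorescence left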
CaV13 FRET inh: Disruptors of the CACNA1D IQ motif to Ca2+-dependent inactivation inhibitor domain association, primary screening, Förster resonance energy transfer in intact living …; inhibition, % at 12.3 µM; hit rate 0.098% among 340,000; AID 743397; HEK cells, CFP/YFP FRET ICDI-IQ, plate reader, 10 min; percent FRET-ratio fall versus neutral wells;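 active = mean replicate inhibition of at least 30% and at least 1% of replicates passing that level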;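 also: 0% = median of the neutral control wells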
NSD2 HMT inh: NSD2 (human) methyltransferase inhibition; O96028; NSD2 peptide methylation, AlphaScreen, 120 min; inhibition, % at 12.5 µM; hit rate 0.54% among 310,000; AID 743445; in the data active = inhibition above about 50%
GC-B act: GC-B (human) receptor activation; P20594; HEK293-GC-B cells, CNP EC30, cGMP TR-FRET; 0% at EC30 CNP, 100% saturating CNP; activation, % at 10 µM; hit rate 0.11% among 370,000; AID 1920062;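 active = activation at 10 µM reaching about 35% in either raw or pattern-adjusted values, limit read from the data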
The depositor's hits bear a star; · = no result given; + = active, no number.

SMILES	FN deposit inh	NPR1 activator	Casp6 inh	CaV13 FRET inh	NSD2 HMT inh	GC-B act
CCCNC(=O)Nc1ccc2c(c1)C(=O)N(C)C[C@H](OC)[C@@H](C)CN(CCC(F)(F)F)[C@@H](C)CO2	5.0	·	·	·	·	·
O=C1OC(Nc2cc(Br)cc3cccnc23)c2ccccc21 (stereo unspecified)	1.6	-3.1	40.2*	-5.1	104.2*	-3.4
O=C(C1CCN(S(=O)(=O)N2CCC3(CC2)OCCO3)CC1)N1CCc2ccccc2C1	·	-3.7	-0.8	-7.0	·	5.3
C[C@H]1CN([C@@H](C)CO)C(=O)c2cc(-c3ccc(F)cc3)cnc2O[C@H]1CN(C)C(=O)NC1CCCC1	-0.3	·	-1.6	·	·	·
C[C@H](CO)N1C[C@H](C)[C@@H](CN(C)Cc2ccc3c(c2)OCO3)Oc2ccc(NC(=O)Nc3ccccc3)cc2C1=O	·	·	0.9	·	·	·
O=C1OCCC1Sc1nc2cc(Cl)ccc2s1 (stereo unspecified)	-2.5	37.9	·	-5.0	-7.6	54.1*
CN(C)CC(=O)N[C@@H]1C=C[C@@H](CC(=O)NCc2ccc(Cl)cc2)O[C@@H]1CO	-9.5	·	-0.8	·	·	·
CC1CN(Cc2nc3c(c(=O)n(C)c(=O)n3C)n2CCCO)CC(C)O1 (stereo unspecified)	0.7	-1.8	·	-3.4	-2.4	6.1
Cc1cc(Br)cn2c(Cc3cccc(F)c3)c(-c3ccc(C#N)cc3)nc12	30.5*	15.0	-2.2	-5.2	·	23.3
O=C(/C=C/c1cccs1)N1CCN(c2ccc(O)cc2)CC1	3.8	-3.1	61.9*	-4.7	6.2	-3.5
CCOc1cc(/C=N/NC(=O)c2ccc(-c3csc(Nc4ccc(C)cc4)n3)cc2)ccc1OCC(=O)O	-6.8	-7.0	50.3*	-4.3	-4.9	10.1
N#C/C(=C/c1ccco1)C(N)=S	-12.1	1.7	45.7*	-14.4	-14.4	2.4
Cc1nc2oc3c(NCC4CCCO4)ncnc3c2c2c1COC(C)(C)C2 (stereo unspecified)	0.0	8.4	·	-2.6	0.1	1.5
O=C([C@@H]1[C@@H](CO)[C@@H]2Cn3c(ccc(-c4ccccc4)c3=O)[C@H]1N2CCC(F)(F)F)N1CCOCC1	·	·	-5.2	·	·	·
O=C(NC(=S)N1CCN(c2nc(-c3ccccc3)cs2)CC1)c1cncc(Br)c1	-4.1	-1.2	-3.0	+	6.6	0.9
Cc1cc(S(=O)(=O)c2ccc([N+](=O)[O-])cn2)ccc1Br	5.9	19.5	-2.1	-2.2	·	36.6*
C[C@@H]1CN([C@@H](C)CO)C(=O)c2cc(NC(=O)Nc3ccccc3)ccc2O[C@@H]1CN(C)Cc1ccc2c(c1)OCO2	·	·	54.3*	·	·	·
O=C(Nc1ccccc1F)N1CC(=O)N2[C@@H](CO)[C@H](c3ccc(C#Cc4ccccc4)cc3)[C@@H]2C1	·	·	-0.7	·	·	·
Nc1ccc(C(=O)Nc2ccc3c(O)cc(S(=O)(=O)O)cc3c2)cc1	9.4	-1.1	83.6*	-6.5	7.9	-3.2
CC(=O)N1CC2(C1)[C@@H](c1ccccc1)[C@@H](CO)N2Cc1cc(F)ccc1F	·	·	-1.9	·	·	·
COc1cc(/C=C2\C(=N)N3N=C(S(C)(=O)=O)SC3=NC2=O)ccc1OCCOc1ccccc1C	2.9	-7.7	39.6*	-4.0	5.4	-2.9
Cc1ccc(-c2cc(C(F)F)nc(S(C)(=O)=O)n2)cc1	7.3	73.9*	0.7	-1.3	0.2	0.9
COCC(=O)N1[C@@H](CO)[C@@H]2c3ccccc3N(C(=O)C3CC3)C[C@@H]21	·	·	1.0	·	·	·
CC1=NN(c2ccc(C(=O)O)cc2)C(=O)/C1=C\c1ccc(OC(=O)c2cccs2)cc1	6.7	31.1	52.2*	-2.0	24.0	5.9
COc1ccccc1CNC(=O)c1cc(S(=O)(=O)N2CCCC2)cn1C	0.0	-0.1	1.0	-3.3	·	37.0*
SMILES	FN deposit inh	NPR1 activator	Casp6 inh	CaV13 FRET inh	NSD2 HMT inh	GC-B act
Cc1nc(CNS(=O)(=O)c2cccc(F)c2)cs1	2.5	2.2	·	-4.3	-0.6	-0.6
CC1OC2CC(=O)OC2C2=C1C(=O)c1c(O)cccc1C2=O (stereo unspecified)	·	20.2	84.8*	·	·	15.9
CO[C@@H]1CN(C)C(=O)c2ccc(NC(=O)Nc3ccccc3F)cc2OC[C@H](C)N(C(C)=O)C[C@@H]1C	·	·	-0.1	·	·	·
COCCCNC(=O)c1cccn2c(=O)c3cc4ccccc4cc3nc12	·	-4.2	2.8	-9.6	85.2*	-0.7
C/C(Cl)=C/Cn1c(NCCN(C)C)nc2c1c(=O)n(C)c(=O)n2C	7.5	0.0	·	-4.4	3.2	0.2
CC(=O)NC[C@@H]1[C@@H](c2ccc(-c3cccnc3)cc2)[C@H](CO)N1C(=O)C1CC1	·	·	3.8	·	·	·
C[C@@H]1CN([C@H](C)CO)C(=O)Cc2cc(NS(=O)(=O)c3ccc(Cl)cc3)ccc2O[C@@H]1CN(C)C(=O)Nc1cccc2ccccc12	·	·	0.5	·	·	·
CCc1ccc2[nH]c3nc(C)cc(C)c3c(=O)c2c1	-2.7	40.7*	·	-22.8	-5.3	36.5*
CC(C)Nc1nc(Cl)nc(N(C#N)CN2C(=O)c3ccccc3C2=O)n1	1.7	47.7*	·	-2.8	0.6	48.4*
S=C(c1ccc(-c2cc(Cl)ccc2Cl)o1)N1CCOCC1	-0.4	17.6	·	-5.5	-4.2	43.4*
COc1cc(CC2COC(c3ccc(O)c(OC)c3)C2COC(C)=O)ccc1O (stereo unspecified)	·	-1.4	57.6*	·	·	-4.5
Cn1c(=O)c2c(nc(CN3CCC(C(N)=O)CC3)n2Cc2c(Cl)cccc2Cl)n(C)c1=O	-6.9	-0.7	·	-5.4	-7.2	-0.7
Cc1c(NC(=O)NC(=O)c2ccc(F)cc2)c(=O)n(-c2ccccc2)n1C	·	-3.3	·	·	0.4	-1.4
COc1cc(OC)c(C#N)c(S(=O)(=O)Cc2ccccc2)c1	·	-2.2	·	-5.4	-0.8	-3.1
Cc1cc[n+](C2=C([O-])c3ccccc3C(=O)/C2=N\S(=O)(=O)c2cccs2)cc1C	1.7	3.4	4.8	12.3	11.6	-0.6
Cc1cccc(C)c1-n1cccc1/C=C1/C(=N)N2C(=NC1=O)SN=C2S(C)(=O)=O	0.4	-3.8	8.5	-9.9	·	0.5
CN(C)Cc1cn(CC[C@@H]2CC[C@H](NC(=O)Nc3ccccc3F)[C@H](CO)O2)nn1	-6.2	·	1.9	·	·	·
Cc1cccc(S(=O)(=O)N2C[C@H]3[C@@H](c4ccccc42)[C@@H](CO)N3CC2CCOCC2)c1	·	·	2.8	·	·	·
Cc1cc(=O)[nH]c(SCC(=O)Nc2ccc(S(N)(=O)=O)cc2)n1	·	3.2	52.3*	-6.7	-1.1	0.5
Cc1ccc(S(=O)(=O)N2CCN(c3nc(CN4CCOCC4)nc4sc(C)c(C)c34)CC2)c(C)c1	·	·	·	·	7.7	·
CC1CCC2(CC1)NC(=O)N(CC(=O)N1CCN(C(=O)c3ccco3)CC1)C2=O (stereo unspecified)	2.1	-2.7	6.6	-4.8	-3.0	7.3
O=c1c2ccccc2n(CC(O)CN2CCCCC2)c2ccccc12 (stereo unspecified)	7.8	-0.5	-1.1	+	-4.8	-6.6

High-throughput results from PubChem.
